According to BindingDB's records for doi:10.1128/AAC.00669-08 (Tibotec, 2008):

Experiments:
[1] = biological target: T1, DNA polymerase alpha catalytic subunit (Homo sapiens, UniProt P09884); assay: Inhibition of human DNA polymerase alpha
T1 sequence (P09884 whole entry): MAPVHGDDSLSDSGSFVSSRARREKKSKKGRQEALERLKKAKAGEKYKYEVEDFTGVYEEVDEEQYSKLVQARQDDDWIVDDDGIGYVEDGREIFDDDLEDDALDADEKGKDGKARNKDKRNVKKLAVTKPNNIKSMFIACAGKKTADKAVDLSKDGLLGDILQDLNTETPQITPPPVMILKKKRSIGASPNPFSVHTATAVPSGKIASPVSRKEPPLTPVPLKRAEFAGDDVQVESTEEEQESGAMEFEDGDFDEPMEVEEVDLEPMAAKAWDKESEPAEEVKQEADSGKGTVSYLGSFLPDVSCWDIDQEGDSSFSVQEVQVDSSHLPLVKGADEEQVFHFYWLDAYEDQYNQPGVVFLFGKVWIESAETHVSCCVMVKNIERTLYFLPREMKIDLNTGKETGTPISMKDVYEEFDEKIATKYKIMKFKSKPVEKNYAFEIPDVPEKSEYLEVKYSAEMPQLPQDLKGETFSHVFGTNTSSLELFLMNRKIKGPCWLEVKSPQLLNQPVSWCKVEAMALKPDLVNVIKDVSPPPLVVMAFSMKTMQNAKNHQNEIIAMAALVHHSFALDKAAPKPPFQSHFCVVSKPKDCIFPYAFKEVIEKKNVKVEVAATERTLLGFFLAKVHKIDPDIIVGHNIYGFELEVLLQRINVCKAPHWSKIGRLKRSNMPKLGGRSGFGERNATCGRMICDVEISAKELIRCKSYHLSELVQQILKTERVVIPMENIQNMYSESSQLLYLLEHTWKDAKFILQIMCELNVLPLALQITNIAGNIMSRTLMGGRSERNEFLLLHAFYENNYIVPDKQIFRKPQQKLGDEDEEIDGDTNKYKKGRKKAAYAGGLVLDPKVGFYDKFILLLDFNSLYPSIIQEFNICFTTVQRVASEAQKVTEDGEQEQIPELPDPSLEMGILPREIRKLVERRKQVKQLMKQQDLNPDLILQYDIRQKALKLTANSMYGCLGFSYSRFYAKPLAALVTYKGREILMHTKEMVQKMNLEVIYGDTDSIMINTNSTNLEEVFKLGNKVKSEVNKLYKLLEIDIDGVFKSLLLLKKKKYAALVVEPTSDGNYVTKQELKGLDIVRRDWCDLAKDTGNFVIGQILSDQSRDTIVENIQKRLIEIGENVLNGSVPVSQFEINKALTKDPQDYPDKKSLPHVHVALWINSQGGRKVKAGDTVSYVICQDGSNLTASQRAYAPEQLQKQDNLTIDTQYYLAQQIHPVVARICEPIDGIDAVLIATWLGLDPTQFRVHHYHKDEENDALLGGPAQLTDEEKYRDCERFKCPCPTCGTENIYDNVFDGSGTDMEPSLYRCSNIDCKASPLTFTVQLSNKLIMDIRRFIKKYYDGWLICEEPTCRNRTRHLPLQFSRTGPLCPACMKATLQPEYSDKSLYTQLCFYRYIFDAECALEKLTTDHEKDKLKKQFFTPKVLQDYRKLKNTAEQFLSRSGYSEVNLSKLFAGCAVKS
Summary of the method: (§1)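 Each enzyme–compound pair was tested in duplicate over 0.8 to 100 μM, with 100 μM as the highest dose. Each run included a no-inhibitor control, a solvent dilution (0.016 to 2% DMSO) and the relevant reference inhibitor. Percent inhibition at 100 μM was recorded for polymerase γ.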

DNA polymerase beta = DNA polymerase beta (Homo sapiens, UniProt P06746); assay: Inhibition of human DNA polymerase beta; summary of the method: as §1
[2] = biological target: T2, DNA polymerase subunit gamma-1 (Homo sapiens, UniProt P54098); assay: Inhibition of human DNA polymerase gamma; summary of the method: as §1
T2 sequence (P54098 whole entry): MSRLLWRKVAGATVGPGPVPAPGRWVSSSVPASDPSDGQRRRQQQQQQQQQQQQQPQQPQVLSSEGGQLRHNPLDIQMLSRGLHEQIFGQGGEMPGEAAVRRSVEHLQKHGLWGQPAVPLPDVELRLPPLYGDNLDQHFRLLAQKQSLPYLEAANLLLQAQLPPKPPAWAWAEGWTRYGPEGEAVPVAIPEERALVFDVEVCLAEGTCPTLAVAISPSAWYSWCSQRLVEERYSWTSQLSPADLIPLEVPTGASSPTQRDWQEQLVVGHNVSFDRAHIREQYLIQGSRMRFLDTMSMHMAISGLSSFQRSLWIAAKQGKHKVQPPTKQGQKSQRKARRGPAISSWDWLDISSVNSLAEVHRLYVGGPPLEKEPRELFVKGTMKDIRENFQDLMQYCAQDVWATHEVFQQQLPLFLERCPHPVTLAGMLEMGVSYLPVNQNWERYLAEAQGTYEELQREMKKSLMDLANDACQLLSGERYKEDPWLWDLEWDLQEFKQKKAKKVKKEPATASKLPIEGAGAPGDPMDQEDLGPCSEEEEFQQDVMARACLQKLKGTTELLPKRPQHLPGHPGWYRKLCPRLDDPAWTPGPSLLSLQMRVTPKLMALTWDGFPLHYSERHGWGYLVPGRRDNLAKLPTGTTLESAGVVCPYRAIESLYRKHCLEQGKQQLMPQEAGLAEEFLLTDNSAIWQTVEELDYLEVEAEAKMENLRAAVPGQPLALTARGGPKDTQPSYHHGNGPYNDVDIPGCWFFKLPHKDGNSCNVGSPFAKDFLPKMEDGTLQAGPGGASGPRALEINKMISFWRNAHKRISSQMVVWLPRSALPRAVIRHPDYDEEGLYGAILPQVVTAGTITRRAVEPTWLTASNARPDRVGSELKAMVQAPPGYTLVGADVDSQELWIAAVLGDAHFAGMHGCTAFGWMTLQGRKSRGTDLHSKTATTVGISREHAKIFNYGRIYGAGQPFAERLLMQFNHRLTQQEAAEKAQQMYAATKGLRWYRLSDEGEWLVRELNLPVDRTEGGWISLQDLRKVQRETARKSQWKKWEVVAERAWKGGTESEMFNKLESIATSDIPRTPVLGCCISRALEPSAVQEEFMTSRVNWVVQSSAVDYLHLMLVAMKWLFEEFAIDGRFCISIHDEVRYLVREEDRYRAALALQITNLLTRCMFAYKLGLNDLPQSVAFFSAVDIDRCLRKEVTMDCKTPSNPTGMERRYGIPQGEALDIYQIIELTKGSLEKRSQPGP

Translocator protein [3] = biological target: T3, Translocator protein (Homo sapiens, UniProt P30536); assay: (§2) Inhibition of peripheral benzodiazepine BZD receptor by radioligand binding assay
T3 sequence (P30536 whole entry): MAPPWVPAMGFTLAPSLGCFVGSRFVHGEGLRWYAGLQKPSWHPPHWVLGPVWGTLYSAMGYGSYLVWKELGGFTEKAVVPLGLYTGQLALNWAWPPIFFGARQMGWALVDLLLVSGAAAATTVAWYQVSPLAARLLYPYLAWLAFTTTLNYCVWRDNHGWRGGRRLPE
Summary of the method: (§3)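 Radioligand binding assays for the GABA-A central BZD receptor and the peripheral BZD receptor were run as a single experiment in duplicate.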

Translocator protein [4] = biological target: T3, Translocator protein; assay: as §2; summary of the method: as §3; remark: listed apart in the source

Structure (SMILES)	IC50 [1]	IC50 (DNA polymerase beta)	IC50 [2]	IC50 (Translocator protein [3])	IC50 (Translocator protein [4])
CC(=O)N1c2ccccc2N=C2CC(C)(C)CC(=O)C2C1c1ccc(Cl)cc1Cl (stereo not drawn) [10-acetyl-11-(2,4-dichlorophenyl)-3,3-dimethyl-2,3,4,5,10,11-hexahydro-1H-dibenzo[b,e][1,4]diazepin-1-one]	> 100 µM	> 100 µM	> 100 µM		
COc1ccc(C2C3C(=O)CC(C)(C)CC3=Nc3ccccc3N2C(C)=O)cc1OCc1ccccc1 (stereo not drawn) [10-acetyl-11-(3-(benzyloxy)-4-methoxyphenyl)-3,3-dimethyl-2,3,4,5,10,11-hexahydro-1H-dibenzo[b,e][1,4]diazepin-1-one]	> 100 µM	> 100 µM	> 100 µM		
CC(=O)N1c2cccc(O)c2N=C2CC(C)(C)CC(=O)C2C1c1ccc(OCc2ccccc2)cc1Cl (stereo not drawn) [10-acetyl-11-(4-(benzyloxy)-2-chlorophenyl)-6-hydroxy-3,3-dimethyl-2,3,4,5,10,11-hexahydro-1H-dibenzo[b,e][1,4]diazepin-1-one]				> 30 µM	> 30 µM
